Source: ChEMBL document CHEMBL4373727, “Thienopyrimidinone Derivatives That Inhibit Bacterial tRNA (Guanine37-N1)-Methyltransferase (TrmD) by Restructuring the Active Site with a Tyrosine-Flipping Mechanism” (J Med Chem, 2019)

Legend:
[1] = target: T1, tRNA (guanine-N(1)-)-methyltransferase (Pseudomonas aeruginosa (strain ATCC 15692 / DSM 22644 / CIP 104116 / JCM14847 / LMG 12228 / 1C / PRS 101 / PAO1)) (UniProt Q9HXQ1); assay: Binding affinity to Pseudomonas aeruginosa tRNA (guanine(37)-N1)-methyltransferase (Leu5 to Asp25 residues) expressed in Escherichia coli BL21 (DE3) Rosetta T1R cells assessed as dissociation rate constant by surface plasmon resonance assay
T1 sequence (whole entry): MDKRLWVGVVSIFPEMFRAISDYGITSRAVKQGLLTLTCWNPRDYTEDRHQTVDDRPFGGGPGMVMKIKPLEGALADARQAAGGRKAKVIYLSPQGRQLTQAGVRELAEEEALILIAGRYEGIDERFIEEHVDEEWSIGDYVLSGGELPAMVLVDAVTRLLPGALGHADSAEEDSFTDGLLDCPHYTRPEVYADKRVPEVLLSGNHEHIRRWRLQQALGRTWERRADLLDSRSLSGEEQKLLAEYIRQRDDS
Procedure, shortened: (§1)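 SPR at 25 °C. His-tagged TrmD (50 μg/mL) captured on an anti-His antibody surface (about 2200 RU), with a blank reference cell. Buffer: 50 mM Tris-HCl pH 8, 150 mM NaCl, 1 mM MgCl2, 1 mM DTT, 0.05% Tween-20. Analyte in 2-fold dilutions, injected lowest to highest at 30 μL/min, 30 s contact, 240 s dissociation. KD from steady-state affinity fit.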

[2] = target: T2, tRNA (guanine-N(1)-)-methyltransferase (Staphylococcus aureus (strain NCTC 8325 / PS 47)) (UniProt Q2FZ43); assay: Binding affinity to full length Staphylococcus aureus tRNA (guanine(37)-N1)-methyltransferase expressed in Escherichia coli BL21 (DE3) assessed as dissociation rate constant by surface plasmon resonance assay; procedure, shortened: as §1
T2 sequence (whole entry): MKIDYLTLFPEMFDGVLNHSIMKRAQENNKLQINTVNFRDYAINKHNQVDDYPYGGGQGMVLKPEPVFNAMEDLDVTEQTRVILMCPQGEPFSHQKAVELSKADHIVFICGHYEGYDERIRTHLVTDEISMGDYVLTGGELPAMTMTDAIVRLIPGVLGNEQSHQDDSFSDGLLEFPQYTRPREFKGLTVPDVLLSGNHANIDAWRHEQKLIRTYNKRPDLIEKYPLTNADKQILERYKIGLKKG

[3] = target: T3, tRNA (guanine-N(1)-)-methyltransferase (Staphylococcus aureus (strain NCTC 8325 / PS 47), UniProt Q2FZ43); assay: Binding affinity to full length Staphylococcus aureus tRNA (guanine(37)-N1)-methyltransferase expressed in Escherichia coli BL21 (DE3) by surface plasmon resonance assay; procedure, shortened: as §1
T3 sequence (Q2FZ43 whole entry): T2 sequence (whole entry)

[4] = target: T4, tRNA (guanine-N(1)-)-methyltransferase (Mycobacterium tuberculosis (strain ATCC 25618 / H37Rv), UniProt P9WFY7); assay: Binding affinity to full length Mycobacterium tuberculosis tRNA (guanine(37)-N1)-methyltransferase expressed in Escherichia coli BL21 (DE3) by surface plasmon resonance assay; procedure, shortened: as §1
T4 sequence (P9WFY7 whole entry): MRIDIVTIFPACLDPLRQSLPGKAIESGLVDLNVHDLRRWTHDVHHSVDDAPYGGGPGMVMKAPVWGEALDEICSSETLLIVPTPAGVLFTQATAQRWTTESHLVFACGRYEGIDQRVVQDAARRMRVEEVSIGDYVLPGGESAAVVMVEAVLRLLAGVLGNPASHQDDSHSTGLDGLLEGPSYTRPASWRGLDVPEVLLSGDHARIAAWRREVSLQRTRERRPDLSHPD

[5] = target: T2, tRNA (guanine-N(1)-)-methyltransferase (Staphylococcus aureus (strain NCTC 8325 / PS 47)); assay: Binding affinity to full length Staphylococcus aureus tRNA (guanine(37)-N1)-methyltransferase expressed in Escherichia coli BL21 (DE3) assessed as association rate constant by surface plasmon resonance assay; procedure, shortened: as §1
[6] = target: T5, tRNA (guanine-N(1)-)-methyltransferase (Mycobacterium tuberculosis (strain ATCC 25618 / H37Rv)) (UniProt P9WFY7); assay: Binding affinity to full length Mycobacterium tuberculosis tRNA (guanine(37)-N1)-methyltransferase expressed in Escherichia coli BL21 (DE3) assessed as dissociation rate constant by surface plasmon resonance assay; procedure, shortened: as §1
T5 sequence (whole entry): T4 sequence (P9WFY7 whole entry)

[7] = target: T6, tRNA (guanine-N(1)-)-methyltransferase (Pseudomonas aeruginosa (strain ATCC 15692 / DSM 22644 / CIP 104116 / JCM14847 / LMG 12228 / 1C / PRS 101 / PAO1), UniProt Q9HXQ1); assay: Binding affinity to Pseudomonas aeruginosa tRNA (guanine(37)-N1)-methyltransferase (Leu5 to Asp25 residues) expressed in Escherichia coli BL21 (DE3) Rosetta T1R cells by surface plasmon resonance assay; procedure, shortened: as §1
T6 sequence (Q9HXQ1 whole entry): T1 sequence (whole entry)

[8] = target: T5, tRNA (guanine-N(1)-)-methyltransferase (Mycobacterium tuberculosis (strain ATCC 25618 / H37Rv)); assay: Binding affinity to full length Mycobacterium tuberculosis tRNA (guanine(37)-N1)-methyltransferase expressed in Escherichia coli BL21 (DE3) assessed as association rate constant by surface plasmon resonance assay; procedure, shortened: as §1
[9] = target: T1, tRNA (guanine-N(1)-)-methyltransferase (Pseudomonas aeruginosa (strain ATCC 15692 / DSM 22644 / CIP 104116 / JCM14847 / LMG 12228 / 1C / PRS 101 / PAO1)); assay: Binding affinity to Pseudomonas aeruginosa tRNA (guanine(37)-N1)-methyltransferase (Leu5 to Asp25 residues) expressed in Escherichia coli BL21 (DE3) Rosetta T1R cells assessed as thermal stabilization of protein by measuring change in melting temperature at 2 mM by SYPRO orange based thermal shift assay
Procedure, shortened: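 Thermal shift: 4 μM TrmD with 5× SYPRO Orange and ligand in 50 mM Tris-HCl pH 8, 150 mM NaCl, 1 mM MgCl2, 1 mM DTT, 0.05% Tween-20. Buffer-only control. Heated from 25 to 95 °C in a real-time PCR instrument, and Tm taken as the unfolding midpoint. Ligand levels: SAH 2 mM, inhibitors 0.1 mM.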

[10] = target: T1, tRNA (guanine-N(1)-)-methyltransferase (Pseudomonas aeruginosa (strain ATCC 15692 / DSM 22644 / CIP 104116 / JCM14847 / LMG 12228 / 1C / PRS 101 / PAO1)); assay: Binding affinity to Pseudomonas aeruginosa tRNA (guanine(37)-N1)-methyltransferase (Leu5 to Asp25 residues) expressed in Escherichia coli BL21 (DE3) Rosetta T1R cells assessed as association rate constant by surface plasmon resonance assay; procedure, shortened: as §1

`Nc1ncnc2c1ncn2[C@@H]1O[C@H](CSCC[C@H](N)C(=O)O)[C@@H](O)[C@H]1O` [S-ADENOSYLHOMOCYSTEINE] showed a Kdiss [1] of 0.326 s⁻¹, a Kdiss [2] of 0.92 s⁻¹ and a Kd [3] of 3.3 µM. The Kd [4] was 10.1 µM, the Ka [5] was 279000 M⁻¹ s⁻¹ and the Kdiss [6] was 0.0775 s⁻¹. The Kd [7] was 5.9 µM, the Ka [8] was 7700 M⁻¹ s⁻¹ and the ΔTm [9] was 4 to 29 °C. The Ka [10] was 55500 M⁻¹ s⁻¹.
